Laboratory results from ChEMBL document CHEMBL1759995, “Potential CRF1R PET imaging agents: N-fluoroalkyl-8-(6-methoxy-2-methylpyridin-3-yl)-2,7-dimethyl-N-alkylpyrazolo[1,5-a][1,3,5]triazin-4-amines” (Bioorg Med Chem Lett, 2011).

What was measured:
[1] = Lipophilicity, log D of the compound in octanol-phosphate buffer at pH 7.4 by Shake flask method; format: physicochemical
Summary of the method: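 Shake-flask partitioning between 25 mM phosphate buffer (pH 7.4) and octanol, both pre-saturated by mixing and standing overnight. A 1.0 mg sample dissolved in 1 mL octanol and added to 50 mL octanol-saturated buffer.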

[2] = molecular target: T1, Corticotropin-releasing factor receptor 1 (Rattus norvegicus, UniProt P35353); assay: Displacement of [125I]-o-CRF from CRF1 receptor in rat frontal cortex by rapid filtration technique; format: tissue-based
T1 sequence (P35353 whole entry): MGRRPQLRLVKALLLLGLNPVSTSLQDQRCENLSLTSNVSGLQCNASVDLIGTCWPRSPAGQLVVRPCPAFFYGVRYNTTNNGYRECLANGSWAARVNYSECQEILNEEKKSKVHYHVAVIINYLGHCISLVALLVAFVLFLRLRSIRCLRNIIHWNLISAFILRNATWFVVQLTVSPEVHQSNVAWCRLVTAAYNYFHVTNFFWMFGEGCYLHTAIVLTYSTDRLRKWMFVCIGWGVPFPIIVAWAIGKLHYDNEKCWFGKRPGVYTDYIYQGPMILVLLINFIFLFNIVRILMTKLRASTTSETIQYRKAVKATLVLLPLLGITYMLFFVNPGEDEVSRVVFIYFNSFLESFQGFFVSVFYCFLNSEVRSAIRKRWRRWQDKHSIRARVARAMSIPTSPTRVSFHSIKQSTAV
Summary of the method: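 Frozen rat frontal cortex homogenized in 50 mM HEPES (pH 7.0 at 23 °C) with MgCl2, EGTA, protease inhibitors, 0.005% Triton X-100, bacitracin and 0.1% ovalbumin; pellet washed twice by centrifugation at 32,000 g. Membranes (25 µg/well) incubated with 150 pM 125I-o-CRF and compounds 2 h at 21 °C. Bound ligand captured on PEI-treated GF/B filters, washed with ice-cold PBS/0.01% Triton. IC50 from inhibition of specific binding.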

SMILES	logD [1]	IC50 [2] [nM]
CCN(CCF)c1nc(C)nc2c(-c3ccc(OC)nc3C)c(C)nn12	4.5	5.8
COCCN(CCF)c1nc(C)nc2c(-c3ccc(OC)nc3C)c(C)nn12	4.6	5.5
CCN(CCCF)c1nc(C)nc2c(-c3ccc(OC)nc3C)c(C)nn12	4.8	1.6
COCCN(CCCF)c1nc(C)nc2c(-c3ccc(OC)nc3C)c(C)nn12	4.1	1.9
COc1ccc(-c2c(C)nn3c(N(CCC#N)CCCF)nc(C)nc23)c(C)n1	3.5	6.5
COCCN(CCCF)c1nc(C)nc2c(-c3ccc(OC)nc3)c(C)nn12	3.4	35
COCCN(CCCF)c1nc(C)nc2c(-c3cnc(OC)nc3)c(C)nn12	3.2	390
COCCN(CCCF)c1nc(C)nc2c(-c3cnc(OC)nc3OC)c(C)nn12	1.8	> 10000
